# GalR3 antagonist = antagonists of human GalR3 | O60755 | HEK293 GalR3-CNG cAMP membrane potential fluorescence; galR3 body fused to GalR1 C-terminus | inhibition, % at 3 µM | actives 0.44% (n = 360,000) | AID 651719;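 active means inhibition above the screen-wide average plus 3 SD, cut at about 13% in these data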;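 further: forskolin and galanin both at EC90 stimulate the cells; cAMP rise reported by CNG channel membrane potential dye signal; 0% = forskolin plus galanin with DMSO and 100% = forskolin alone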
# Target sequence (O60755 1-299 limits assumed): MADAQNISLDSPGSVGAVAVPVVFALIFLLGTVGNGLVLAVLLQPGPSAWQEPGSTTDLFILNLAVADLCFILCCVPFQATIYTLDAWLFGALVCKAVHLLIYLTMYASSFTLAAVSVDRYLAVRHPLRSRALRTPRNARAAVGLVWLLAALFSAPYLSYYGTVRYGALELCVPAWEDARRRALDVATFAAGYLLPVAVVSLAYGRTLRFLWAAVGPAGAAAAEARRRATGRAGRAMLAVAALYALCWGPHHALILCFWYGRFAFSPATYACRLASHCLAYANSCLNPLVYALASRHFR
# NR2E3 ag-1 = agonists of human nuclear receptor NR2E3 | actives 0.12% (n = 320,000) | GST-NR2E3/biotin-RetCOR TR-FRET, 1536-well | Q9Y5X4 | inhibition of corepressor binding, % at 4.78 µM;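 active means percent inhibition above the cutoff of mean plus 3 SD of all tested compounds, set per screening campaign, cut at about 20% in these data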;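 further: 0% = DMSO wells and 100% = biotin wells as full block of FRET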
# Target sequence (Q9Y5X4 whole entry, looked up): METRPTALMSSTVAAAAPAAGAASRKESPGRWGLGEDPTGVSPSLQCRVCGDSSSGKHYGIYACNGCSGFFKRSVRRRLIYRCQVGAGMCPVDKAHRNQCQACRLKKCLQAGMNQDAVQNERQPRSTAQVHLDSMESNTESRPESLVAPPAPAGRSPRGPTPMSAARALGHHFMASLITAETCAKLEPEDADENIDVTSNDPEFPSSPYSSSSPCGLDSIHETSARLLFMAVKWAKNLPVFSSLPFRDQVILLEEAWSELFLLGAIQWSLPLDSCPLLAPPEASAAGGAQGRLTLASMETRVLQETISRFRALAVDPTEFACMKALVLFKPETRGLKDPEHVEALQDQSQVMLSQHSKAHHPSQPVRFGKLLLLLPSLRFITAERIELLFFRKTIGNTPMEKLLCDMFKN
#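 System: GST-NR2E3 and biotin-RetCOR proteins; probe or stimulus: 7 nM biotin-RetCOR; doses: compound at 4.8 µM, single dose; schedule: Compound–protein incubation for 5 h at 4 °C; detection: time-resolved FRET; read-out: percent inhibition; controls: biotin wells as high control, 0.6% DMSO wells as low control; format: 1536-well plates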
# PG9 binder = PG9 antibody binding by small molecule; inhibition, % at 6.7 µM; AID 624416; actives 0.43% (n = 360,000); TR-FRET gp120-PG9 antibody binding; in the data active means inhibition above about 8.5%
# Rev-erbA mod = modulators of human Rev-erb alpha DNA binding | AID 1259318 | activity, % at 10 µM | P20393 | actives 0.79% (n = 370,000) | Rev-erbα–FITC-DNA binding, fluorescence polarization, 90 min;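 active means activity above about 14%, limit read from the data; passing the limit was not always enough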;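 further: 0% = DMSO wells with 35 nM protein and 100% = DMSO wells with 750 nM protein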
# NR2E3 ag-2 = agonists of human NR2E3 nuclear receptor; Q9Y5X4; CHO-S Gal4-NCOR/VP16-NR2E3 two-hybrid, luciferase; inhibition of corepressor binding, % at 3.98 µM; actives 0.35% (n = 360,000);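 active means inhibition above the mean of all tested compounds plus 3 SD, cut at about 70% in these data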;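 further: 0% = DMSO with NR2E3 transfected cells and 100% = cells lacking NR2E3 construct; higher means lower luciferase signal from less NR2E3 corepressor binding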
# NR2E3 ag confirm = confirmation of human NR2E3 agonists; shares compounds with NR2E3 ag-2; inhibition, % at 3.98 µM; actives 51% (n = 2,300); AID 624378; CHO-S mammalian two-hybrid NR2E3-NCOR, luciferase luminescence;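 active means average inhibition above a cutoff equal to the mean inhibition of all tested compounds plus one SD, cut at about 70% in these data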;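 further: 0% = DMSO in NR2E3 cells and 100% = DMSO in cells lacking NR2E3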
# VP16 counter = GAL4-VP16 reporter inhibition in NR2E3 agonist counterscreen; shares compounds with NR2E3 ag-2; CHO-S GAL4-VP16 luciferase reporter, luminescence; inhibition, % at 3.98 µM; actives 29% (n = 2,300); AID 624379;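 active means mean inhibition above a cutoff equal to the average over all tested compounds plus one standard deviation, cut at about 70% in these data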;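 further: luciferase from a UAS reporter driven by GAL4-VP16 transactivation; 0% = DMSO with VP16-transfected cells and 100% = DMSO with cells lacking VP16; higher means less reporter light so more repression of VP16 activity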
# PG9 binder conf = confirmation of small molecules binding HIV-1 gp120 antibody PG9. shares compounds with PG9 binder. actives 90% (n = 1,500). inhibition, % at 6.7 µM. TR-FRET PG9 antibody binding, biochemical; in the data active means inhibition above about 9%
# PGV04 Ab binding = PGV04 control antibody binding, counter-screen; shares compounds with PG9 binder; TR-FRET PGV04 antibody-gp120 binding, biochemical; inhibition, % at 6.7 µM; actives 95% (n = 1,500); in the data active means inhibition above about 9.5%
# GalR3 conf = GalR3 (human) antagonism, confirmation; shares compounds with GalR3 antagonist; HEK293 GalR3 CNG cAMP biosensor, membrane potential fluorescence; galR3 fused to GalR1 carboxy tail; challenged with forskolin and galanin at EC90; inhibition, % at 3 µM; actives 59% (n = 1,600); AID 652245;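 active means inhibition above the primary screen's cutoff, the mean inhibition of all screened compounds plus 3 SD, cut at about 13% in these data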;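 further: 0% = forskolin plus galanin and 100% = forskolin alone with DMSO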
# CNG parental = counter-screen for GalR3 antagonists: nonspecific agonists in parental HEK-CNG cells. shares compounds with GalR3 antagonist. HEK293-CNG parental cells, cAMP membrane potential fluorescence; normalised: DMSO wells 0%, forskolin wells 100%. activation, % at 3 µM. actives 10% (n = 1,600); in the data active means activation above about 1.3%
# Numbers without * were called inactive; x = not tested or not shown. Rows were chosen to be rich in hits. Some 1.8% of all compounds tested hit in one or more screens of this group.
SMILES,GalR3 antagonist,NR2E3 ag-1,PG9 binder,Rev-erbA mod,NR2E3 ag-2,NR2E3 ag confirm,VP16 counter,GalR3 conf,CNG parental,others
CSc1ccccc1OCc1cc(C(=O)N2CCC(c3ccncc3)CC2)no1,75.2*,2.3,0.2,3.1,101.0*,92.9*,78.8*,94.0*,-0.2,
CN(C)CCCNS(=O)(=O)c1ccc(NC2CCCCCC2)c([N+](=O)[O-])c1,78.0*,1.2,-0.5,3.8,49.2,55.4,64.3,100.3*,1.6*,
O=C(O)Cc1csc(-c2cccc(F)c2)n1,x,-0.8,-1.3,0.5,1.1,x,x,0.2,0.1,
CCOC(=O)c1c(-c2ccc(C)cc2)csc1NC(=O)/C(C#N)=C/c1ccc(O)c(OC)c1,0.1,x,-0.2,4.0,-25.4,x,x,x,x,
O=C(NC(c1cccnc1)C(F)(F)F)c1cc(COc2ccc3c(c2)CCCC3)on1 (centres undefined),14.6*,-0.4,-1.6,-2.1,96.3*,96.8*,78.7*,11.6,-0.2,
CCOc1ccc(OCCC(=O)Nc2ccc(F)cc2C)cc1,-4.5,1.8,-2.4,-1.8,49.7,14.7,-25.0,x,x,
O=C(Nc1ccc(S(=O)(=O)N2CCCC2)cc1)c1ccc(CN2CCc3ccccc3C2)cc1,95.9*,0.9,0.1,-1.0,54.0,67.1,66.2,104.8*,-0.7,
COc1ccc(/C=N\NC(=O)c2ccccc2Br)cc1COc1c(F)c(F)cc(F)c1F,3.1,-0.1,2.9,12.7,48.6,34.7,50.7,x,x,
Cc1ccc(-n2ncc3c2CCCC3NC(=O)c2ocnc2C)cc1C (centres undefined),100.8*,1.6,-1.9,-6.9,100.9*,90.4*,79.9*,113.3*,-0.4,
Cc1cc(C)c(CN2CCN(C(=O)Cn3cnc4c(NCc5ccccc5)ncnc43)CC2)c(C)c1,104.9*,x,0.9,1.0,82.8*,87.9*,69.8,105.6*,-0.6,
CCN(CC)c1ccc(C(=C2C=CC(=[N+](CC)CC)C=C2)c2ccc(N(CC)CC)cc2)cc1,32.5*,x,-128.2,-18.7,101.2*,99.4*,92.2*,35.6*,-3.6,
CCCCN(C)C(=O)CN1C(=O)C2CCCCN2C(=O)c2ccccc21 (centres undefined),x,x,x,-0.9,x,x,x,x,x,
CC(=O)c1ccc(N2CCN(S(=O)(=O)c3ccc4c(c3)CC(C)N4C(C)=O)CC2)cc1 (centres undefined),98.5*,-0.7,-2.5,-5.4,70.3*,91.7*,73.4*,105.6*,-0.3,
COc1ccc(-c2ccc(C(=O)NCc3ccncc3)c3occc23)c(C)c1,90.0*,x,-2.9,1.9,81.6*,95.2*,81.7*,102.6*,0.1,
CCCC[C@H]1C2CC(OC(=O)NCCCC(=O)OCC)C(C2)[C@H]2CCCCN21 (some centres undefined),x,x,x,2.1,x,x,x,x,x,
COc1ccc(C2=NN(C(=O)CSc3ncccn3)C(c3ccc(C)cc3)C2)cc1 (centres undefined),-3.0,-1.7,-2.5,1.3,12.4,x,x,x,x,
Cc1cc(C(=O)NC2CCCc3c2cnn3-c2cccc(C)c2C)n(C)n1 (centres undefined),100.4*,-1.5,-2.3,0.2,109.7*,98.0*,90.8*,105.1*,-0.7,
CC[C@@H]1CCC[C@@H](O)[C@@H](C)C(=O)O[C@H](C)[C@@H](C)C/C=C(C)/C(OC)=C\C(=O)N(C)C([C@@H](C)CC)C(=O)N(C)[C@@H](C(C)C)C(=O)N(C)[C@@H](COC)C(=O)N2CCC[C@H]2C(=O)N(C)[C@@H](C(C)C)C(=O)N2CCC[C@H]2C(=O)O1 (some centres undefined),100.5*,x,-1.1,-4.5,97.3*,98.1*,90.9*,115.3*,-1.2,
COc1cc(NC(=O)c2cccc3c(-c4cccnc4)coc23)cc(OC)c1OC,-5.2,x,-0.4,-1.9,50.8,13.2,42.1,x,x,
O=C(Nc1ccc(Br)c2ccccc12)c1ccc2ccccc2c1O,78.3*,37.5*,35.5*,4.8,107.2*,98.8*,78.8*,89.6*,-0.1,PG9 binder conf=30.7*;PGV04 Ab binding=36.5*
OCC(CCc1c[nH]c2ccccc12)c1c[nH]c2ccccc12 (centres undefined),-2.2,x,-1.4,-0.9,x,x,x,x,x,
O=C(c1ccccc1)c1ccc(Cn2cc(-c3ccccc3)nn2)cc1,24.8*,-3.1,-0.8,-0.4,64.0,84.2*,64.3,56.2*,0.0,
O=C(CSc1nnnn1C1CC2CCC1C2)Nc1ccnc2ccccc12 (centres undefined),88.7*,1.3,-2.6,1.6,97.9*,94.0*,92.9*,117.1*,0.6,
O=S(=O)(c1ccccc1C(F)(F)F)N1CCN(c2ncnc3sccc23)CC1,-7.1,x,-0.4,-5.2,59.7,67.1,51.0,x,x,
CC(=O)c1c(C)[nH]c(C(=O)OCCCCN2C(=O)c3ccccc3C2=O)c1C,19.6*,-0.1,-0.4,-6.2,88.8*,96.2*,88.5*,59.6*,-0.4,
SMILES,GalR3 antagonist,NR2E3 ag-1,PG9 binder,Rev-erbA mod,NR2E3 ag-2,NR2E3 ag confirm,VP16 counter,GalR3 conf,CNG parental,others
Cc1cccc(C(=O)OCC(=O)Nc2c(C)nn(-c3ccccc3)c2C)c1O,-5.0,0.5,0.1,5.8,4.6,x,x,x,x,
Oc1ccc2ccccc2c1N=Nc1ccccn1,-3.6,-2.2,-6.1,5.3,-17.6,x,x,x,x,
Cc1cc(C(=O)CSc2nc3ccccc3[nH]2)c(C)n1CC1CCCO1 (centres undefined),109.7*,-1.6,-2.3,-5.9,83.8*,86.5*,51.4,4.8,-0.2,
N#CC(C#N)=C(Nc1ccc(F)cc1)SCc1cccc(F)c1,91.1*,-0.9,-2.2,-3.0,81.0*,88.7*,87.5*,35.3*,-0.2,
CCCCCCCCCCn1c2c(c(=N)c3c1CCC3)CCC2,28.2*,0.9,-1.0,-10.1,98.6*,100.0*,97.2*,38.7*,23.8*,
CCN(CC)S(=O)(=O)c1cccc(NC(=O)CNc2cccc(S(=O)(=O)N3CCCC3)c2)c1,103.8*,-0.2,0.0,2.8,84.9*,79.8*,61.1,113.2*,-0.5,
O=C(NCc1ccncc1)c1ccc(-c2ccc(F)c(F)c2)c2ccoc12,29.2*,x,-1.5,5.2,84.1*,96.2*,82.2*,9.4,0.2,

# From PubChem BioAssay
